Calls of active or inactive are those of the source. No cut-off for these calls is given here.
Tests used:
KB = test: Cytotoxicity against human KB cells after 72 hrs; assay type: functional, cell-based
How it was run: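 KB cells in EMEM (4.5 g/L glucose, 10% FCS, 1% glutamine) seeded 5 × 10³/well, dosed after 24 h with compound in DMSO (<0.1%). 72 h exposure, then resazurin 2 h; fluorescence ex 560/em 590 nm. IC50 = 50% fluorescence decrease versus untreated; triplicate.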

K562 [1] = test: Cell cycle arrest in human K562 cells assessed as accumulation at G2/M phase at 0.5 uM after 6 hrs by flow cytometry; assay type: functional
How it was run: (§1)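 Exponentially growing K562 cells exposed to compound or DMSO for 6, 16 or 24 h; cell-cycle phase distribution determined by flow cytometry; data representative of three independent experiments.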

K562 [2] = test: Cell cycle arrest in human K562 cells assessed as accumulation at S phase at 1 uM after 6 hrs by flow cytometry; assay type: functional; how it was run: as §1
K562 [3] = test: Cell cycle arrest in human K562 cells assessed as accumulation at G0/G1 phase at 1 uM after 16 hrs by flow cytometry; assay type: functional; how it was run: as §1
K562 [4] = test: Cell cycle arrest in human K562 cells assessed as accumulation at S phase at 1 uM after 16 hrs by flow cytometry; assay type: functional; how it was run: as §1
K562 [5] = test: Induction of apoptosis in human K562 cells assessed as activation of caspase 3 at 0.01 to 1 uM after 24 hrs by microtitre plate fluorimeter; assay type: functional, cell-based
How it was run: (§2)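 Cells seeded 5 × 10⁴/well, then after 24 h given compound at 1, 0.1 or 0.01 µM, or 0.1% DMSO as negative control, for 24 h. Caspase-3/7 substrate in homogeneous assay buffer added; fluorescence read at 527 nm after 1 h.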

MDA-MB-231 [6] = test: Cell cycle arrest in human MDA-MB-231 cells assessed as accumulation at G2/M phase at 0.05 uM after 24 hrs by flow cytometry
MDA-MB-435 = test: Antiproliferative activity against human MDA-MB-435 cells after 72 hrs; assay type: functional, cell-based; conditions: MDA-MB-435, 72 h
How it was run: (§3)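 Cells were seeded at 5 × 10³ per well and cultured for 24 h. Test compound in DMSO (under 0.1%) was then added for 72 h. Resazurin was added for 2 h, and fluorescence was read at ex 560 nm / em 590 nm. IC50 was taken as the concentration giving a 50% fall in fluorescence versus untreated cells. Runs were done in triplicate.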

K562 [7] = test: Cell cycle arrest in human K562 cells assessed as accumulation at G0/G1 phase at 1 uM after 24 hrs by flow cytometry; assay type: functional; how it was run: as §1
K562 [8] = test: Cell cycle arrest in human K562 cells assessed as accumulation at S phase at 0.05 uM after 6 hrs by flow cytometry; assay type: functional; how it was run: as §1
K562 [9] = test: Cell cycle arrest in human K562 cells assessed as accumulation at G0/G1 phase at 0.05 uM after 24 hrs by flow cytometry; assay type: functional; how it was run: as §1
K562 [10] = test: Cell cycle arrest in human K562 cells assessed as accumulation at G2/M phase at 1 uM after 16 hrs by flow cytometry; assay type: functional; how it was run: as §1
K562 [11] = test: Cell cycle arrest in human K562 cells assessed as accumulation at G0/G1 phase at 1 uM after 6 hrs by flow cytometry; assay type: functional; how it was run: as §1
K562 [12] = test: Cell cycle arrest in human K562 cells assessed as accumulation at G2/M phase at 0.5 uM after 24 hrs by flow cytometry; assay type: functional; how it was run: as §1
K562 [13] = test: Antiproliferative activity against human K562 cells after 72 hrs; assay type: functional, cell-based; conditions: K562, 72 h; how it was run: as §3
B16-F10 = test: Antiproliferative activity against mouse B16F10 cells after 72 hrs; assay type: functional, cell-based; conditions: B16-F10, 72 h; how it was run: as §3
K562 [14] = test: Cell cycle arrest in human K562 cells assessed as accumulation at G0/G1 phase at 0.5 uM after 6 hrs by flow cytometry; assay type: functional; how it was run: as §1
K562 [15] = test: Induction of apoptosis in human K562 cells assessed as activation of caspase 7 at 0.01 to 1 uM after 24 hrs by microtitre plate fluorimeter; assay type: functional, cell-based; how it was run: as §2
K562 [16] = test: Cell cycle arrest in human K562 cells assessed as accumulation at G2/M phase at 1 uM after 6 hrs by flow cytometry; assay type: functional; how it was run: as §1
MDA-MB-231 [17] = test: Cell cycle arrest in human MDA-MB-231 cells assessed as accumulation at G2/M phase at 0.1 uM after 24 hrs by flow cytometry
K562 [18] = test: Cell cycle arrest in human K562 cells assessed as accumulation at G2/M phase at 0.05 uM after 16 hrs by flow cytometry; assay type: functional; how it was run: as §1
[19] = Inhibition of sheep brain tubulin polymerization; set-up: species or system Ovis aries
How it was run: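 Sheep brain tubulin (about 2–3 mg/mL), purified by two assembly–disassembly cycles, in 0.1 M MES, 0.5 mM MgCl₂, 1 mM EGTA, 1 mM GTP, pH 6.6. Assembly followed by turbidity at 350 nm, 37 °C.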

MDA-MB-231 [20] = test: Induction of apoptosis in human MDA-MB-231 cells assessed as activation of caspase 7 at 0.01 to 1 uM after 24 hrs by microtitre plate fluorimeter; assay type: functional, cell-based; how it was run: as §2
K562 [21] = test: Cell cycle arrest in human K562 cells assessed as accumulation at G0/G1 phase at 0.05 uM after 6 hrs by flow cytometry; assay type: functional; how it was run: as §1
MDA-MB-231 [22] = test: Effect on cell morphology in human MDA-MB-231 cells assessed as change in cell size and shape at 0.050 uM after 24 hrs; assay type: functional, cell-based
How it was run: (§4)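 MDA-MB231 cells on chamber slides treated 24 h at 50 nM, fixed in 3.7% formaldehyde, permeabilized with 0.1% Triton X-100. Stained for β-tubulin (Alexa 488 secondary), actin (Alexa 546 phalloidin) and nuclei (Hoechst 33342); imaged by fluorescence microscopy at 60× and 100×.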

HCT-116 [23] = test: Induction of apoptosis in human HCT116 cells assessed as activation of caspase 7 at 0.01 to 1 uM after 24 hrs by microtitre plate fluorimeter; assay type: functional, cell-based; how it was run: as §2
HT-29 = test: Antiproliferative activity against human HT29 cells after 72 hrs; assay type: functional, cell-based; conditions: HT-29, 72 h; how it was run: as §3
K562 [24] = test: Cell cycle arrest in human K562 cells assessed as accumulation at S phase at 0.05 uM after 24 hrs by flow cytometry; assay type: functional; how it was run: as §1
K562 [25] = test: Cell cycle arrest in human K562 cells assessed as accumulation at G0/G1 phase at 0.5 uM after 16 hrs by flow cytometry; assay type: functional; how it was run: as §1
K562 [26] = test: Cell cycle arrest in human K562 cells assessed as accumulation at S phase at 0.5 uM after 6 hrs by flow cytometry; assay type: functional; how it was run: as §1
K562 [27] = test: Cell cycle arrest in human K562 cells assessed as accumulation at S phase at 1 uM after 24 hrs by flow cytometry; assay type: functional; how it was run: as §1
MCF7 [28] = test: Antiproliferative activity against human MCF7 cells after 72 hrs; assay type: functional, cell-based; conditions: MCF7, 72 h; how it was run: as §3
K562 [29] = test: Cell cycle arrest in human K562 cells assessed as accumulation at G2/M phase at 0.05 uM after 24 hrs by flow cytometry; assay type: functional; how it was run: as §1
MCF7 [30] = test: Cell cycle arrest in human MCF7 cells assessed as accumulation at G2/M phase at 0.1 uM after 24 hrs by flow cytometry
MDA-MB-231 [31] = test: Effect on cell morphology in human MDA-MB-231 cells assessed as change in cellular mass at 0.050 uM after 24 hrs; assay type: functional, cell-based; how it was run: as §4
K562 [32] = test: Cell cycle arrest in human K562 cells assessed as accumulation at G2/M phase at 1 uM after 24 hrs by flow cytometry; assay type: functional; conditions: in the assay text read “at 0.1 uM” for “at 1 uM”; how it was run: as §1
K562 [33] = test: Cell cycle arrest in human K562 cells assessed as accumulation at S phase at 0.05 uM after 16 hrs by flow cytometry; assay type: functional; how it was run: as §1
K562 [34] = test: Cell cycle arrest in human K562 cells assessed as accumulation at G2/M phase at 0.05 uM after 6 hrs by flow cytometry; assay type: functional; how it was run: as §1
K562 [35] = test: Cell cycle arrest in human K562 cells assessed as accumulation at G2/M phase at 0.5 uM after 16 hrs by flow cytometry; assay type: functional; how it was run: as §1
[36] = Antitumor activity against human U87 tumor transplanted in chick chorio-allantoic membrane assessed as reduction of tumor volume at 10 uM after 4 days; assay type: functional, U-87MG ATCC; set-up: scale not given: the % may be the effect or the level left
How it was run: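 U87 glioma cells (5 × 10⁶ in 20 µL medium) grafted on chick CAM on embryonic day 10; size-matched tumors grouped on day 2. 20 µL drug at 10 µM applied locally once daily, days 3–6 of tumor growth; controls got solvent. Volume V = 4/3πr³ from length and width, six tumors per group.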

HCT-116 [37] = test: Induction of apoptosis in human HCT116 cells assessed as activation of caspase 3 at 0.01 to 1 uM after 24 hrs by microtitre plate fluorimeter; assay type: functional, cell-based; how it was run: as §2
MDA-MB-231 [38] = test: Induction of apoptosis in human MDA-MB-231 cells assessed as activation of caspase 3 at 0.01 to 1 uM after 24 hrs by microtitre plate fluorimeter; assay type: functional, cell-based; how it was run: as §2
A549 = test: Antiproliferative activity against human A549 cells after 72 hrs; assay type: functional, cell-based; conditions: A549, 72 h; how it was run: as §3
K562 [39] = test: Cell cycle arrest in human K562 cells assessed as accumulation at G0/G1 phase at 0.05 uM after 16 hrs by flow cytometry; assay type: functional; how it was run: as §1
MDA-MB-231 [40] = test: Antiproliferative activity against human MDA-MB-231 cells after 72 hrs; assay type: functional, cell-based; conditions: MDA-MB-231, 72 h; how it was run: as §3
K562 [41] = test: Cell cycle arrest in human K562 cells assessed as accumulation at G0/G1 phase at 0.5 uM after 24 hrs by flow cytometry; assay type: functional; how it was run: as §1
MCF7 [42] = test: Cell cycle arrest in human MCF7 cells assessed as accumulation at G2/M phase at 0.05 uM after 24 hrs by flow cytometry
K562 [43] = test: Cell cycle arrest in human K562 cells assessed as accumulation at S phase at 0.5 uM after 16 hrs by flow cytometry; assay type: functional; how it was run: as §1
L1210 = test: Antiproliferative activity against mouse L1210 cells after 72 hrs; assay type: functional, cell-based; conditions: L1210, 72 h; how it was run: as §3
HCT-116 [44] = test: Antiproliferative activity against human HCT116 cells after 72 hrs; assay type: functional, cell-based; conditions: HCT-116, 72 h; how it was run: as §3
K562 [45] = test: Cell cycle arrest in human K562 cells assessed as accumulation at S phase at 0.5 uM after 24 hrs by flow cytometry; assay type: functional; how it was run: as §1

## O=C1NCc2ccccc2-c2c1[nH]c1ccccc21
KB
  IC50: 550 nM

## CC[C@@H]1NC(=O)c2[nH]c3ccccc3c2-c2ccccc21
K562 [1]
  Activity: 32%
K562 [2]
  Activity: 91.1%
K562 [3]
  Activity: 2.4%
K562 [4]
  Activity: 52.8%
K562 [5]
  Activity: Active
MDA-MB-231 [6]
  Activity: 44.5%
MDA-MB-435
  IC50: 70 nM
K562 [7]
  Activity: 7.6%
K562 [8]
  Activity: 94.3%
K562 [9]
  Activity: 14.6%
K562 [10]
  Activity: 43.4%
K562 [11]
  Activity: 0.2%
K562 [12]
  Activity: 44.7%
K562 [13]
  IC50: 70 nM
B16-F10
  IC50: 68 nM
K562 [14]
  Activity: 0.2%
K562 [15]
  Activity: Active
K562 [16]
  Activity: 8.1%
MDA-MB-231 [17]
  Activity: 100%
K562 [18]
  Activity: 1.1%
[19]
  IC50: 1900 nM
MDA-MB-231 [20]
  Activity: Active
KB
  IC50: 37 nM
K562 [21]
  Activity: 0.3%
MDA-MB-231 [22]
  Activity: Active
HCT-116 [23]
  Activity: Active
HT-29
  IC50: 42 nM
K562 [24]
  Activity: 49.1%
K562 [25]
  Activity: 0.6%
K562 [26]
  Activity: 67.8%
K562 [27]
  Activity: 69.5%
MCF7 [28]
  IC50: 40 nM
K562 [29]
  Activity: 24.9%
MCF7 [30]
  Activity: 62.6%
MDA-MB-231 [31]
  Activity: Active
K562 [32]
  Activity: 20.3%
K562 [33]
  Activity: 97.6%
K562 [34]
  Activity: 4.9%
K562 [35]
  Activity: 51.5%
[36]
  Activity: 76%
HCT-116 [37]
  Activity: Active
MDA-MB-231 [38]
  Activity: Active
A549
  IC50: 50 nM
K562 [39]
  Activity: 1%
MDA-MB-231 [40]
  IC50: 30 nM
K562 [41]
  Activity: 1.2%
MCF7 [42]
  Activity: 65.6%
K562 [43]
  Activity: 47.3%
L1210
  IC50: 34 nM
HCT-116 [44]
  IC50: 42 nM
K562 [45]
  Activity: 53.4%

## C[C@H]1NC(=O)c2[nH]c3ccccc3c2-c2ccccc21
KB
  IC50: 340 nM

## COc1ccc2[nH]c3c(c2c1)-c1ccccc1[C@H](C)NC3=O
[19]
  IC50: 51000 nM
KB
  IC50: 3500 nM

— ChEMBL document CHEMBL1150426, “New C5-alkylated indolobenzazepinones acting as inhibitors of tubulin polymerization: cytotoxic and antitumor activities” (J Med Chem, 2008)
